Results as given in paper PMC7496240 (Chemmedchem, 2020).

Each compound was assayed against T1, murine ovastacin (Mus musculus, UniProt Q6HA09) (assay: fluorogenic enzyme activity assay, inhibition of murine ovastacin).
T1 sequence (Q6HA09 86-435 limits assumed): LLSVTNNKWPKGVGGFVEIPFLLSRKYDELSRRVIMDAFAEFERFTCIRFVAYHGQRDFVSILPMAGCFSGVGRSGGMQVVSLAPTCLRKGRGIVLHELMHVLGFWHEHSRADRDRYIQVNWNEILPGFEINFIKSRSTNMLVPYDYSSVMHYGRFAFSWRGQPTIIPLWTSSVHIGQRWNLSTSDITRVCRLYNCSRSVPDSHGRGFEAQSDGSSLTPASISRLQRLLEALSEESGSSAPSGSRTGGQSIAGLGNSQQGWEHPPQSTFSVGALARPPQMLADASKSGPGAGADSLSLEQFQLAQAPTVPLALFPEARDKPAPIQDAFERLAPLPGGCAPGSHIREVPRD
Format: biochemical
Procedure, shortened: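 Recombinant mouse ovastacin was activated with human plasmin (30 min, 10:1 molar ratio). Active enzyme was 1 nM, set by titration with murine fetuin-B. Buffer: 150 mM NaCl, 50 mM Tris·HCl pH 7.4, 0.01% Brij-35, at 37 °C; inhibitors were in DMSO. Reactions started with 25 μM Edans/Dabcyl peptide substrate (final DMSO 1.4%). Initial rates were read ≥1000 s, then proteinase K gave full-turnover calibration. Apparent Ki came from the Morrison equation; two independent experiments, in triplicate.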
`O=C(CCN(Cc1ccc(Cl)cc1F)Cc1ccc(Cl)c(O)c1F)NO` [Compound 12] gave a Ki of 0.75 ± 0.04 µM. `O=C(CCN(Cc1ccc2c(c1)OCO2)Cc1ccc(Cl)c(O)c1F)NO` [Compound 13] showed a Ki of 0.68 ± 0.02 µM. `O=C(CCN(Cc1ccc2c(c1)OCO2)Cc1ccc(Cl)cc1F)NO` [Compound 14] gave a Ki of 1.96 ± 0.08 µM. With `O=C(CCN(Cc1cccnc1)Cc1ccc2c(c1)OCO2)NO` [Compound 15] the Ki was 8.12 ± 0.34 µM. `O=C(CCN(Cc1ccncc1)Cc1ccc2c(c1)OCO2)NO` [Compound 17] was tested, and the Ki was 7.58 ± 0.36 µM. Compound `O=C(CCN(Cc1ccncc1)Cc1ccc(Cl)c(O)c1F)NO` [Compound 18] has a Ki of 8.18 ± 0.29 µM.
